Bioassay records from PubChem BioAssay.
KCNQ1 inh: inhibitors of human KCNQ1 channel, primary screen, cell-based, thallium flux, high-throughput | 1.3% of 310,000 active | CHO-K1 KCNQ1, FluxOR thallium flux fluorescence; stronger effect = higher value | Potassium voltage-gated channel subfamily KQT member 1 (Homo sapiens), P51787 | B-score at 10 µM;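 active means compounds whose thallium flux B-score, printed positive for inhibition, exceeds three library SD while starting fluorescence stays within three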;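 further: channel opened by potassium depolarization with thallium stimulus after 20 min compound exposure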
hERG rescue: hERG rescue from dofetilide block, primary screen, cell-based, CHO-hERG, FluxOR thallium flux, dofetilide IC70 | 0.51% of 310,000 active | dofetilide IC70 present | Voltage-gated inwardly rectifying potassium channel KCNH2 (Homo sapiens), Q12809 | activation (rescue from dofetilide block), less the hit threshold, % at 10 µM | AID 1511, 2009;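 active means activation above the mean of controls blocked by dofetilide plus 5 SD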;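 further: thallium influx through hERG after potassium depolarization seen as dye fluorescence rise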
KCNQ1 act: potentiators or activators of KCNQ1 channel, primary screen, cell-based, thallium flux, high-throughput; 0.35% of 310,000 active; CHO-K1 KCNQ1, thallium flux FluxOR fluorescence; stronger effect = higher value; Potassium voltage-gated channel subfamily KQT member 1 (Homo sapiens), P51787; AID 2648, 2010; B-score at 10 µM;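 active means fluorescence ratio B-score, a plate-corrected score, at least three library SD, with initial intensity B-score within 5 SD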
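Assay system: CHO-K1 cells stably expressing KCNQ1; Medium: assay buffer with matched DMSO; Also added: K+/Tl+ depolarizing stimulus; Dosing: single dose; Timing: dye 90 min, compound 20 min, room temperature; Measured by: kinetic FluxOR thallium fluorescence, 10-s 1-Hz baseline, 110-s post-stimulus read; Read-out: peak-minus-minimum fluorescence over initial fluorescence, negative-control normalized, B-scored.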
KCNK3 block: human KCNK3 channel inhibitors, primary screen, CHO cells, FluxOR thallium flux, B-score | B-score at 10 µM | AID 602410, 2012 | Potassium channel subfamily K member 3 (Homo sapiens), O14649 | FluxOR fluorescence; stronger effect = lower value | 0.84% of 340,000 active;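 active means B-score under library mean minus 4 SD, starting fluorescence ratio at most library mean plus 5 SD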;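 further: more negative B-score means stronger inhibition of thallium flux through KCNK3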
KCNK9 inh: KCNK9 potassium channel inhibitors, primary screen, HEK293 cells, thallium flux. 1.2% of 310,000 active. FluxOR thallium flux fluorescence; stronger effect = lower value. B-score at 10 µM. Potassium channel subfamily K member 9 (Homo sapiens), Q9NPC2;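 active means ratio B-score over 3 SD below the library mean, with starting fluorescence within 5 SD of its mean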;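 further: negative B-score means less thallium flux so channel inhibition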
Target sequence (Q9NPC2 whole entry, looked up): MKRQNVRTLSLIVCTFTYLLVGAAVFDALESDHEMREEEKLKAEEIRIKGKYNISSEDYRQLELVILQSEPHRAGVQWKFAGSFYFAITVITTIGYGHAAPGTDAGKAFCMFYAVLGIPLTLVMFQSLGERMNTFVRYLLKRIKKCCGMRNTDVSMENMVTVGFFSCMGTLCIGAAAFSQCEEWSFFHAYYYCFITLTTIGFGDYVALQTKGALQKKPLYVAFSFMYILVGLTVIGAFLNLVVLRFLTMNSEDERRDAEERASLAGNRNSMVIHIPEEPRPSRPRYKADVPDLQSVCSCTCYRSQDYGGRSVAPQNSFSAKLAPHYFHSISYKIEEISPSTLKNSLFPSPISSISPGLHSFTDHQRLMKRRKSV
Cl transport mod: KCC2 cotransporter modulators, thallium flux, primary screen, cell-based, HEK293 KCC2, FluoZin-2 fluorescence, MLSMR. KCC2 cells, thallium flux FluoZin-2 fluorescence. B-score of Tl+ flux slope (higher = more flux/activation; lower = inhibition) at 10 µM. 2.2% of 190,000 active;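 active means thallium flux slope and its plate-corrected score both differing from the plate sample mean at a set confidence after two filtering rounds, in either direction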;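 further: slope of fluorescence scaled to starting intensity during 10 to 20 s after thallium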
KCNQ1 block val: KCNQ1 potassium channel inhibitors, confirmation, cell-based, Tl flux, duplicate; shares compounds with KCNQ1 inh; KCNQ1 cell line, FluxOR thallium flux fluorescence; inhibition, % at 10 µM; 93% of 1,600 active; AID 588353, 2011;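 active means primary screen active, with duplicate mean exceeding buffer control mean plus 3 SD of buffer wells, cut at about 28% in these data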;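 further: 0% = buffer control ratio and 100% = XE991 inhibitor control ratio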
CHO Tl flux: thallium flux effects in parental CHO cells, counter-screen for KCNQ1 inhibitor project, cell-based, Tl flux; shares compounds with KCNQ1 inh; AID 588366, 2011; 21% of 1,600 active; parental CHO-K1, FluxOR thallium flux fluorescence ratio; stronger effect = lower value; zero means no signal rise above baseline; fluorescence ratio (Tl flux) at 10 µM;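 active means mean of duplicate thallium-flux fluorescence ratios in parental host cells more than 5 SD below the buffer control mean, cut at about 0.38 in these data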;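 further: ratio is peak minus minimum fluorescence divided by baseline fluorescence; actives read low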
KCNQ2 spec: KCNQ2 channel inhibition, selectivity assay for KCNQ1 inhibitor project, cell-based | AID 651746, 2012 | KCNQ2 cells, FluxOR thallium flux fluorescence | 71% of 1,600 active | inhibition, % at 10 µM | shares compounds with KCNQ1 inh;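 active means mean percent inhibition of the KCNQ2 thallium signal more than 5 SD above the buffer-only control wells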;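 further: KCNQ2 expressed in CHO cells; 0% = buffer control wells and 100% = XE-991 inhibitor control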
KCNQ1 KCNE1 spec: KCNQ1/KCNE1 channel inhibition, selectivity assay for KCNQ1 inhibitor project, CHO-K1 cells, thallium flux, FluxOR; shares compounds with KCNQ1 inh; FluxOR thallium flux fluorescence; inhibition, % at 10 µM; 77% of 1,600 active; AID 652147, 2013;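 active means mean percent inhibition of duplicate wells above the buffer-only control mean plus 3 SD of those controls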;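 further: 0% = buffer only wells and 100% = XE-991 inhibitor control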
An asterisk follows results filed as active. The list is not random: actives were taken first. Their share in the collection is about 4.1%.

Results for O=C(Nc1cc(Cl)cc(Cl)c1)C(c1ccccc1)N1CCCCC1 (stereo not drawn) ?
KCNQ1 inh: 8*; hERG rescue: -8; KCNQ1 act: inactive; KCNK3 block: inactive; KCNK9 inh: inactive; Cl transport mod: 1.5; KCNQ1 block val: 120*; CHO Tl flux: 0.36*; KCNQ2 spec: 122%*; KCNQ1 KCNE1 spec: 114%*

Results for Cc1cc(C)cc(NC(=O)Cn2c(=O)oc3cc(S(=O)(=O)N4CC(C)CC(C)C4)ccc32)c1 (stereo not drawn) ?
KCNQ1 inh: 7*; hERG rescue: -11; KCNQ1 act: inactive; KCNK3 block: inactive; KCNK9 inh: inactive; KCNQ1 block val: 37*; CHO Tl flux: 0.47; KCNQ2 spec: 67%*; KCNQ1 KCNE1 spec: inactive

How did CN(Cc1ccccc1)C(=O)c1ccc(NC(=O)Cc2cccc(NC(=O)C3CCN(C(=O)C4CCCC4)CC3)c2)cc1 do in these assays?
KCNK3 block: inactive

Results for CC(C)CSC1=NSC2=NC(=O)/C(=C\c3coc4ccccc4c3=O)C(=N)N12 ?
KCNQ1 inh: 25*; hERG rescue: -46; KCNQ1 act: inactive; KCNK3 block: inactive; KCNK9 inh: inactive; Cl transport mod: inactive; KCNQ1 block val: active; CHO Tl flux: 0.004*; KCNQ2 spec: inactive; KCNQ1 KCNE1 spec: inactive

How did O=C(c1ccc(C(F)(F)F)cc1)c1c[nH]c(C(=O)NCCCn2ccnc2)c1 do in these assays?
KCNQ1 inh: 7*; hERG rescue: -21; KCNQ1 act: inactive; KCNK3 block: inactive; KCNK9 inh: inactive; Cl transport mod: 0.18; KCNQ1 block val: 59*; CHO Tl flux: 0.44; KCNQ2 spec: inactive; KCNQ1 KCNE1 spec: 89%*

What do the screens show for `Cc1nc2cc(NCc3ccccc3O)ccc2n1Cc1ccccc1`?
KCNQ1 inh: 8*; hERG rescue: -6; KCNQ1 act: inactive; KCNK3 block: inactive; KCNK9 inh: inactive; Cl transport mod: 0.24; KCNQ1 block val: 50*; CHO Tl flux: 0.45; KCNQ2 spec: inactive; KCNQ1 KCNE1 spec: 43%*

Results for CCC(Oc1ccccc1)C(=O)Nc1nnc(C)s1 (stereo not drawn) ?
KCNQ1 inh: inactive; hERG rescue: -2; KCNQ1 act: inactive; KCNK3 block: inactive; KCNK9 inh: inactive; Cl transport mod: 1.7

How did Cc1cc(=O)n(CC(=O)NC2CC2)c2c1c(C)nn2-c1ccccc1 do in these assays?
KCNQ1 inh: 7*; hERG rescue: -9; KCNQ1 act: inactive; KCNK3 block: inactive; KCNK9 inh: inactive; KCNQ1 block val: 80*; CHO Tl flux: 0.46; KCNQ2 spec: inactive; KCNQ1 KCNE1 spec: 94%*

How did CC(C)Oc1ccc(CNC(=S)Nc2ccccc2)cc1Cl do in these assays?
KCNQ1 inh: 7*; hERG rescue: -7; KCNQ1 act: inactive; KCNK3 block: inactive; KCNK9 inh: inactive; KCNQ1 block val: 50*; CHO Tl flux: 0.55; KCNQ2 spec: 59%*; KCNQ1 KCNE1 spec: 75%*
